# Columns and labels:
# hCB1R [1] = target: T1, hCB1R (Homo sapiens, UniProt P21554); experiment: PLCβ3 phosphorylation, In-cell western; format: cell-based; conditions: 1 nM – 10 μM; HEK293A and Neuro2a cells
# hCB1R [2] = target: T1, hCB1R; experiment: ERK1/2 phosphorylation, In-cell western; format: cell-based; conditions: 1 nM – 10 μM; HEK293A and Neuro2a cells
# hCB1R [3] = target: T1, hCB1R; experiment: [3H]CP55,940 binding to CHO-hCB1R membranes; conditions: 10 μM
# hCB1R [4] = target: T1, hCB1R; experiment: Arrestin2 recruitment to hCB1R-GFP2 by BRET2; format: cell-based; conditions: for Arrestin2 recruitment by the compound alone: 1 nM – 10 μM, HEK293A or Neuro2a cells; for Log(αβ) / α (affinity modulation) / β (efficacy modulation) / τB (modulator efficacy): BRETEff, HEK293A, ± SD; for Log(αβ) / α (affinity modulation) / β (efficacy modulation): CP55,940 as agonist; for τB (modulator efficacy): fraction of the efficacy of CP55,940
# hCB1R [5] = target: T1, hCB1R; experiment: cAMP luciferase reporter assay in HEK-CRE cells transfected with hCB1R-GFP2; format: cell-based; conditions: for Log(αβ) / α (affinity modulation) / β (efficacy modulation): CP55,940 as agonist, ± SD; for τB (modulator efficacy): fraction of the efficacy of CP55,940, ± SD
# hCB1R [6] = experiment: Induced signaling bias, cAMP inhibition versus arrestin2 recruitment, ΔLog; format: cell-based, human; conditions: CP55,940, 95% CI; for ΔLog(αβ): cAMP versus arrestin2 (BRET2); for Induced Bias: toward inhibition of cAMP production over arrestin2 recruitment
# In short: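 Arrestin2 arm: HEK293A cells were transfected with hCB1R-GFP2 and arrestin2-Rluc. Cells were suspended in BRET buffer 48 h later and read by BRET2 (coelenterazine 400a 50 μM; emissions 405/510 nm). cAMP arm: HEK-CRE cells carried hCB1R-GFP2 and were read by luciferase reporter in 10 µM forskolin. CP55,940 1 nM–10 µM ± test compound 1 nM–10 µM, 0.1% DMSO. Data were fit to an allosteric binding plus Black-Leff operational model, with four independent estimates.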
# CB1R [7] = target: T2, CB1R (Mus musculus, UniProt P47746); experiment: [3H]CP55,940 binding to mouse brain membranes; conditions: 1 nM – 10 μM
# T2 sequence (P47746 whole entry): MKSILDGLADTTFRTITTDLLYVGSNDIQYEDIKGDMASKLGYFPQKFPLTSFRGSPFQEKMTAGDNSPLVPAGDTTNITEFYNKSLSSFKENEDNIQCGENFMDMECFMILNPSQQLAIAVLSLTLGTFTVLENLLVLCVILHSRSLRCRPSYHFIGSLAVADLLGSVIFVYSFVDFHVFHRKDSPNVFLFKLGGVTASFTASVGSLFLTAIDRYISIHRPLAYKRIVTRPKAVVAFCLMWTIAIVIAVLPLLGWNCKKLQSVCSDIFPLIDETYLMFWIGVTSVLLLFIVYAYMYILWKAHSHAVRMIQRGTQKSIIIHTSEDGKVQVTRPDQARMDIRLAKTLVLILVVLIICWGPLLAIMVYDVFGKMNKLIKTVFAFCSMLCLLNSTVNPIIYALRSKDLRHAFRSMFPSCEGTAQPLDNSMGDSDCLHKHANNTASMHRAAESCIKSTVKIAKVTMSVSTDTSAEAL
# In short: (§1)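 Filtration displacement assay with 0.7 nM [3H]CP55,940 in 50 mM Tris-HCl/50 mM Tris-base, 0.1% BSA, pH 7.4, run 60 min at 37 °C. Membranes were from CHO cells stably expressing hCB2R (50 µg protein) or from mouse whole brain. Test compound was added from 10 mM DMSO stock (0.1% DMSO final). Nonspecific binding used 1 µM unlabelled CP55,940; radioactivity was counted by liquid scintillation.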
# hCB2R = hCB2R (Homo sapiens, UniProt P34972); experiment: [3H]CP55,940 binding to CHO-hCB2R membranes; conditions: data not shown
# Sequence of hCB2R (P34972 whole entry): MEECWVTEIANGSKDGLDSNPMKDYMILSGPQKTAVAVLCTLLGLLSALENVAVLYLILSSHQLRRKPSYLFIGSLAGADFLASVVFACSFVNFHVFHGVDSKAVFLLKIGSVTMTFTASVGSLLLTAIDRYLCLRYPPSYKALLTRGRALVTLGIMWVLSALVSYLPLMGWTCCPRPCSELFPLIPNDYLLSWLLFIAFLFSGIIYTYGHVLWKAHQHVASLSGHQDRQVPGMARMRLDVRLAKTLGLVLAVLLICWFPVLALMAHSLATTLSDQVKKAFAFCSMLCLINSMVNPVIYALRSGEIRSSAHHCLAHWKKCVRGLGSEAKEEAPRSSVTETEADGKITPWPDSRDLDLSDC
# In short: as §1
# CB1R [8] = target: T2, CB1R; experiment: Electrically-evoked contractions of mouse isolated vas deferens
# T1 sequence (P21554 whole entry): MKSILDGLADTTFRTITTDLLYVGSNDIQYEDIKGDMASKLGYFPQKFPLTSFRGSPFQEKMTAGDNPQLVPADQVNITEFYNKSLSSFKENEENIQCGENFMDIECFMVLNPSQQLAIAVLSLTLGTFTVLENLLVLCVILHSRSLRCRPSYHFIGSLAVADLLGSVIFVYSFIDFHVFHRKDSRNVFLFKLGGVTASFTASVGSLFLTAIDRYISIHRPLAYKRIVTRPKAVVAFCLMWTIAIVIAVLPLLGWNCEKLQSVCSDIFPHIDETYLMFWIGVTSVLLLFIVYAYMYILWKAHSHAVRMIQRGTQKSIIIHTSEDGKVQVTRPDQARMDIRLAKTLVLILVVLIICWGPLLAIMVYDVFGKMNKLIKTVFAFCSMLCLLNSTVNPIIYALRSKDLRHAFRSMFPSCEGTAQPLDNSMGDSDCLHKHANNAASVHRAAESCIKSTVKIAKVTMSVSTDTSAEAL
Compound,PLCβ3 phosphorylation by the compound alone (hCB1R [1]),ERK phosphorylation by the compound alone (hCB1R [2]),"Effect on [3H]CP55,940 binding (hCB1R [3])",Arrestin2 recruitment by the compound alone (hCB1R [4]),Log(αβ) (hCB1R [4]),α (affinity modulation) (hCB1R [4]),β (efficacy modulation) (hCB1R [4]),τB (modulator efficacy) (hCB1R [4]),Log(αβ) (hCB1R [5]),α (affinity modulation) (hCB1R [5]),β (efficacy modulation) (hCB1R [5]),τB (modulator efficacy) (hCB1R [5]),ΔLog(αβ) (hCB1R [6]),Induced Bias (hCB1R [6]),"Effect on [3H]CP55,940 binding to mouse brain membranes (CB1R [7])","Increase of [3H]CP55,940 binding to hCB2R (hCB2R; 10 μM)","Effect on [3H]CP55,940 binding to hCB2R (hCB2R; up to 1 μM)","Effect by itself on electrically-evoked contractions (CB1R [8]; 1 nM up to 10 μM, n=6, data not shown)","Effect on AEA-induced inhibition of electrically-evoked contractions (CB1R [8]; 1 μM modulator, AEA 10 and 100 nM)"
O=[N+]([O-])C[C@H](c1ccccc1)c1c(-c2ccccc2)[nH]c2ccccc12 [GAT228],increased,increased,weak PAM effect,increased arrestin2 recruitment in a concentration-dependent manner,0.21 ± 0.10,2.5 ± 0.58,0.68 ± 0.09,0.19 ± 0.04,−0.06 ± 0.36,1.08 ± 0.34,0.95 ± 0.5,0.15 ± 0.06,−0.27 (−0.40 – −0.09),0.54 (0.35 – 0.81),–,–,–,–,–
O=[N+]([O-])CC(c1ccccc1)c1c(-c2ccccc2)[nH]c2ccccc12 (centres unmarked) [GAT211],increased,increased,–,increased arrestin2 recruitment in a concentration-dependent manner,1.35 ± 0.04,24 ± 2.83,0.95 ± 0.06,0.15 ± 0.03,1.37 ± 0.06,21 ± 2,1.13 ± 0.19,0.19 ± 0.08,0.01 (−0.18 – 0.21),n.s,enhanced,29%,no effect,no statistically significant effect,potentiated
O=[N+]([O-])C[C@@H](c1ccccc1)c1c(-c2ccccc2)[nH]c2ccccc12 [GAT229],without effect,without effect,–,no effect,0.97 ± 0.14,4.25 ± 1.5,2.3 ± 0.38,0,1.3 ± 0.35,2.25 ± 1.26,10.75 ± 4.43,0,0.34 (0.14 – 0.54),–,–,–,–,–,–
